ChEMBL document CHEMBL3868630, “Synthesis, anti-proliferative activity, SAR study, and preliminary in vivo toxicity study of substituted N,N'-bis(arylmethyl)benzimidazolium salts against a panel of non-small cell lung cancer cell lines” (Bioorg Med Chem, 2017)

Tests used:
[1] = Aqueous solubility of the compound; format: physicochemical
[2] = Cytotoxicity against human NCI-H23 cells assessed as cell growth at 10 uM after 48 hrs by SRB assay relative to control; format: functional; details: NCI-H23, 48 h, read-out: Activity
[3] = Cytotoxicity against human HOP62 cells assessed as cell growth at 10 uM after 48 hrs by SRB assay relative to control; format: functional; details: HOP-62, 48 h, read-out: Activity
[4] = Cytotoxicity against human NCI-H460 cells assessed as decrease in cell viability after 72 hrs by MTT assay; format: functional, cell-based; details: NCI-H460, 72 h
Procedure, shortened: (§1)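 Cells kept in RPMI 1640 with 10% FBS at 37 °C, 5% CO2, passaged every 2-3 days; seeded at 5,000-7,000 cells/well and left 24 h. Compounds dissolved in 1% DMSO, diluted in fresh medium to 1, 4, 16 and 32 µM, added in sextuplicate; 72 h exposure. MTT added for 3-4 h, medium removed, DMSO added for 15 min at 37 °C, OD read at 540 nm.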

[5] = Cytotoxicity against human A549 cells assessed as cell growth at 10 uM after 48 hrs by SRB assay relative to control; format: functional; details: A549, 48 h, read-out: Activity
[6] = Cytotoxicity against human NCI-H226 cells assessed as cell growth at 10 uM after 48 hrs by SRB assay relative to control; format: functional; details: NCI-H226, 48 h, read-out: Activity
[7] = Cytotoxicity against human A549 cells assessed as decrease in cell viability after 72 hrs by MTT assay; format: functional, cell-based; details: A549, 72 h; procedure, shortened: as §1
[8] = Cytotoxicity against human NCI-H1975 cells assessed as decrease in cell viability after 72 hrs by MTT assay; format: functional, cell-based; details: NCI-H1975, 72 h; procedure, shortened: as §1
[9] = Cytotoxicity against human HCC827 cells assessed as decrease in cell viability after 72 hrs by MTT assay; format: functional, cell-based; details: HCC827, 72 h; procedure, shortened: as §1
[10] = Cytotoxicity against human HOP92 cells assessed as cell growth at 10 uM after 48 hrs by SRB assay relative to control; format: functional; details: HOP-92, 48 h, read-out: Activity
[11] = Cytotoxicity against human EKVX cells assessed as cell growth at 10 uM after 48 hrs by SRB assay relative to control; format: functional; details: read-out: Activity
[12] = Cytotoxicity against human NCI-H322M cells assessed as cell growth at 10 uM after 48 hrs by SRB assay relative to control; format: functional; details: read-out: Activity
[13] = Cytotoxicity against human NCI-H460 cells assessed as cell growth at 10 uM after 48 hrs by SRB assay relative to control; format: functional; details: NCI-H460, 48 h, read-out: Activity
[14] = Cytotoxicity against human NCI-H522 cells assessed as cell growth at 10 uM after 48 hrs by SRB assay relative to control; format: functional; details: NCI-H522, 48 h, read-out: Activity
[15] = Growth inhibition of human HOP62 cells after 48 hrs by SRB assay; format: functional; details: HOP-62, 48 h
[16] = Growth inhibition of human NCI-H23 cells after 48 hrs by SRB assay; format: functional; details: NCI-H23, 48 h
[17] = Growth inhibition of human NCI-H522 cells after 48 hrs by SRB assay; format: functional; details: NCI-H522, 48 h
[18] = Growth inhibition of human NCI-H460 cells after 48 hrs by SRB assay; format: functional; details: NCI-H460, 48 h
[19] = Growth inhibition of human HOP92 cells after 48 hrs by SRB assay; format: functional; details: HOP-92, 48 h
[20] = Growth inhibition of human NCI-H322M cells after 48 hrs by SRB assay; format: functional
[21] = Growth inhibition of human NCI-H226 cells after 48 hrs by SRB assay; format: functional; details: NCI-H226, 48 h
[22] = Growth inhibition of human A549 cells after 48 hrs by SRB assay; format: functional; details: A549, 48 h
[23] = Growth inhibition of human EKVX cells after 48 hrs by SRB assay; format: functional

Row | Structure (SMILES) | solubility [1] | growth at 10 µM [2] | growth at 10 µM [3] | IC50 [4] | growth at 10 µM [5] | growth at 10 µM [6] | IC50 [7] | IC50 [8] | IC50 [9] | growth at 10 µM [10] | growth at 10 µM [11] | growth at 10 µM [12] | growth at 10 µM [13] | growth at 10 µM [14] | further results
1 | S=c1n(Cc2ccc3ccccc3c2)c2ccccc2n1Cc1ccc2ccccc2c1 | < 0.5 mg/mL | 93.1% | 81.9% | > 30 µM | 87.6% | 73.5% | > 30 µM | > 30 µM | > 30 µM | 83.4% | 93.1% | 92.6% | 69.8% | 88.2% | 
2 | CCc1n(Cc2ccc3ccccc3c2)c2ccccc2[n+]1Cc1ccc2ccccc2c1.[Br-] | < 0.5 mg/mL | 28.8% | 81.3% | 3 µM | 74.2% | 64.9% | 3 µM | < 1 µM | 4 µM | 21.9% | 76.7% | 90.7% | 53.6% | 12.1% | 
3 | CCCCc1n(Cc2ccc3ccccc3c2)c2ccccc2[n+]1Cc1ccc2ccccc2c1.[Br-] | < 0.5 mg/mL | -83.9% | -76.8% | 2 µM | -72.3% | -72.7% | 2 µM | < 1 µM | 2 µM | -70.7% | -84.6% | -82.2% | -81.1% | -77.2% | GI50 [15]: 1.05 µM; TGI [15]: 2.55 µM; GI50 [16]: 0.371 µM; TGI [16]: 1.7 µM; GI50 [17]: 0.289 µM; TGI [17]: 1.35 µM; GI50 [18]: 0.436 µM; GI50 [19]: 0.298 µM; TGI [19]: 1.35 µM; GI50 [20]: 1.22 µM; TGI [20]: 2.57 µM; GI50 [21]: 1.08 µM; GI50 [22]: 1.04 µM; TGI [22]: 2.42 µM; GI50 [23]: 1.17 µM
4 | Cc1n(Cc2ccc3ccccc3n2)c2ccccc2[n+]1Cc1ccc2ccccc2n1.[Cl-] | 1.1 mg/mL | 75.8% | 82.7% | 3 µM | 87.9% | 89.6% | 9 µM | 2 µM | 7 µM | 52% | 102% | 94.9% | 95.8% | 56.6% | 
5 | COCCc1n(Cc2ccc3ccccc3c2)c2ccccc2[n+]1Cc1ccc2ccccc2c1.[Br-] | < 0.5 mg/mL | -24.3% | -19.1% | 3 µM | 4.72% | -7.12% | 3 µM | 2 µM | 3 µM | -53.1% | 4.7% | 5.25% | -65.3% | -54.4% | 
6 | COCCOCCOCc1n(Cc2ccc3ccccc3c2)c2ccccc2[n+]1Cc1ccc2ccccc2c1.[Br-] | 0.7 mg/mL | 5.56% | 17.1% | 3 µM | 33.1% | 17.2% | 5 µM | 3 µM | 5 µM | -32.1% | 47.4% | 40.5% | 10.3% | -16.6% | 
7 | O=c1n(Cc2ccc3ccccc3c2)c2ccccc2n1Cc1ccc2ccccc2c1 | < 0.5 mg/mL | 77.7% | 62.8% | > 30 µM | 85.2% | 83.9% | > 30 µM | 19 µM | > 30 µM | 79.9% | 79.5% | 81.6% | 74.6% | 73.4% | 
8 | COC(=O)CCc1n(Cc2ccc3ccccc3c2)c2ccccc2[n+]1Cc1ccc2ccccc2c1.[Br-] | < 0.5 mg/mL | -7.39% | 19% | 4 µM | 38.3% | 17.7% | 8 µM | 2 µM | 4 µM | -34.4% | 42.1% | 36.6% | 6.29% | -29.4% | 
9 | COCCOCCOCc1n(Cc2ccc3ccccc3n2)c2ccccc2[n+]1Cc1ccc2ccccc2n1.[Cl-] | 42.2 mg/mL | 12.8% | 20.8% | 4 µM | 39.4% | 37.9% | 9 µM | < 1 µM | 4 µM | -22.1% | 71.6% | 47.4% | 16.5% | -1.7% | 
10 | [Br-].c1ccc2cc(Cn3c[n+](Cc4ccc5ccccc5c4)c4ccccc43)ccc2c1 | < 0.5 mg/mL | -0.74% | 3.98% | 3 µM | 30.9% | 19.6% | 5 µM | 3 µM | 3 µM | -27.6% | 13.9% | 34.6% | -34.2% | -28.8% | GI50 [15]: 1.54 µM; TGI [15]: 2.98 µM; GI50 [16]: 1.05 µM; TGI [16]: 2.51 µM; GI50 [17]: 1.25 µM; TGI [17]: 2.82 µM; GI50 [18]: 1.35 µM; TGI [18]: 2.91 µM; GI50 [19]: 0.192 µM; LC50 [19]: 4.93 µM; TGI [19]: 1.57 µM; GI50 [20]: 1.49 µM; TGI [20]: 2.89 µM; GI50 [21]: 1.46 µM; TGI [21]: 3.25 µM; GI50 [22]: 1.87 µM; LC50 [22]: 8.01 µM; TGI [22]: 3.88 µM; GI50 [23]: 1.47 µM; TGI [23]: 2.95 µM
11 | CCCCCCCc1n(Cc2ccc3ccccc3c2)c2ccccc2[n+]1Cc1ccc2ccccc2c1.[Br-] | < 0.5 mg/mL | -76.9% | -70.6% | < 1 µM | -77.5% | -70.8% | < 1 µM | < 1 µM | < 1 µM | -84.4% | -73.5% | -86% | -73% | -81.1% | 
12 | CCCc1n(Cc2ccc3ccccc3c2)c2ccccc2[n+]1Cc1ccc2ccccc2c1.[Br-] | < 0.5 mg/mL | -12.9% | -55.4% | 2 µM | -19.4% | -4.44% | 2 µM | < 1 µM | < 1 µM | -48.1% | -4.84% | 4.72% | -76.1% | -60.1% | GI50 [15]: 0.537 µM; TGI [15]: 2.03 µM; GI50 [16]: 0.354 µM; TGI [16]: 1.6 µM; GI50 [17]: 0.3 µM; TGI [17]: 1.05 µM; GI50 [18]: 0.337 µM; TGI [18]: 1.36 µM; GI50 [19]: 0.192 µM; TGI [19]: 0.911 µM; GI50 [20]: 1.04 µM; TGI [20]: 2.31 µM; GI50 [21]: 0.373 µM; TGI [21]: 1.8 µM; GI50 [22]: 0.619 µM; LC50 [22]: 5.09 µM; TGI [22]: 2.04 µM; GI50 [23]: 0.653 µM; TGI [23]: 2.33 µM
13 | OCCCc1n(Cc2ccc3ccccc3n2)c2ccccc2[n+]1Cc1ccc2ccccc2n1.[Cl-] | < 0.5 mg/mL | 75% | 87.5% | 11 µM | 93.2% | 79.8% | 25 µM | 7 µM | 17 µM | 47.9% | 97.8% | 91.7% | 91.8% | 60% | 
